This note sets out measurements from ChEMBL document CHEMBL3351534, “Design, synthesis and antimycobacterial evaluation of 1-(4-(2-substitutedthiazol-4-yl)phenethyl)-4-(3-(4-substitutedpiperazin-1-yl)alkyl)piperazine hybrid analogues” (Eur J Med Chem, 2014).

Each structure is given as a SMILES string. Values after ≈ are worked out from the molar mass of the structure shown.

For data set [1], the system named is Mycobacterium tuberculosis. Put plainly: Antimycobacterial activity against Mycobacterium tuberculosis H37Rv after 5 days by MABA method. Format: functional. As to conditions: 120 h. A digest of the protocol: (§1)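 MABA in 96-well plates against M. tuberculosis H37Rv. Compounds serially diluted 1:2 across columns, inoculum added, with medium-only and 3–5% DMSO solvent controls. Incubated 37 °C for 5 days. A 1:1 mix of 10× Alamar Blue and 10% Tween 80 was added and plates were reincubated 24 h at 37 °C. Blue read as no growth, pink as growth. MIC read from colour.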
For orientation: Resazurin is reduced to fluorescent resorufin, in cell work by metabolically active cells.

Data set [2] in a line: Toxicity against mouse RAW264.7 cells assessed as inhibition of cell viability at 50 ug/mL after 72 hrs by MTT assay. As to conditions: read-out: INH. Format: cell-based. In short, it runs like this: (§2)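 RAW 264.7 cells were exposed to compounds for 72 h. Viability was then scored by the cells' conversion of MTT into a formazan product, using a non-radioactive cell proliferation kit. Results were expressed as percentage growth inhibition at a single high concentration and as an approximate IC50.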
In general terms: Tetrazolium dyes change colour on reduction, which living cells bring about.

A short description of data set [3]: Selectivity index, ratio of IC50 for mouse RAW264.7 cells to MIC for Mycobacterium tuberculosis H37Rv. The following applies: read-out: Selectivity Index. Format: toxicity. A digest of the protocol:
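SI = IC50/MIC. IC50 comes from an MTT assay on RAW 264.7 cells, with viability read as conversion of MTT to formazan after 72 h exposure and % inhibition recorded at 50 µg/mL. MIC comes from the M. tuberculosis H37Rv MABA (5 days at 37 °C, Alamar Blue colour read-out).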

Data set [4] concerns Mycobacterium tuberculosis. The data set is described as follows: Antimycobacterial activity against Mycobacterium tuberculosis H37Rv assessed as inhibition of microbial growth at 3.125 ug/mL after 5 days by MABA method. The class given is functional. The following applies: 120 h. In short, it runs like this: as §1
Data set [5] can be described thus: Toxicity against mouse RAW264.7 cells assessed as inhibition of cell viability after 72 hrs by MTT assay. Format: cell-based. In short, it runs like this:
as §2

In data set [6] the test system is Mycobacterium tuberculosis. Put plainly: Antimycobacterial activity against Mycobacterium tuberculosis H37Rv assessed as inhibition of microbial growth at 1.56 ug/mL after 5 days by MABA method. Format: functional. As to conditions: 120 h. In short, it runs like this: as §1
For data set [7], the system named is Mycobacterium tuberculosis. The data set is described as follows: Antimycobacterial activity against Mycobacterium tuberculosis H37Rv assessed as inhibition of microbial growth at 6.25 ug/mL after 5 days by MABA method. The class given is functional. As to conditions: 120 h. In short, it runs like this: as §1

In general, MIC refers to the lowest concentration that inhibits growth of the organism. A lower MIC goes with inhibition by little substance. `Cc1nc(-c2ccc(CCN3CCN(CCCN4CCN(c5ccccc5Cl)CC4)CC3)cc2)cs1` had an MIC in data set [1] of 50 µg/mL (≈ 95.4 µM).

Regarding `CO[C@H]1/C=C/O[C@@]2(C)Oc3c(C)c(O)c4c(O)c(c(/C=N/N5CCN(C)CC5)c(O)c4c3C2=O)NC(=O)/C(C)=C\C=C\[C@H](C)[C@H](O)[C@@H](C)[C@@H](O)[C@@H](C)[C@H](OC(C)=O)[C@@H]1C` [RIFAMPIN], the MIC in data set [1] worked out at 0.1 µg/mL (≈ 0.122 µM). This MIC is about 500-fold lower than that of the compound before.

As a reminder, the inhibition is the percentage by which the read-out fell short of the control. As a reminder, the IC50 is the concentration that inhibits the measured activity by half. In the case of `Nc1nc(-c2ccc(CCN3CCN(CCCN4CCN(c5ccccn5)CC4)CC3)cc2)cs1`, the cytotoxicity at 72 h, 50 ug/mL in data set [2] amounted to 38.1%. This compound also displayed an MIC in data set [1] of 3.12 µg/mL (≈ 6.36 µM). The selectivity ratio in data set [3] was > 15. In addition, the inhibition at 3.125 µg/mL in data set [4] was found to be 99%. Also, the concentration for half-maximal inhibition (IC50) at 72 h in data set [5] is > 50 µg/mL.

Consider `Nc1nc(-c2ccc(CCN3CCN(CCCN4CCN(c5ccccc5)CC4)CC3)cc2)cs1`, for which, in data set [2], the cytotoxicity at 72 h, 50 ug/mL stood at 35.6%. In data set [1], this compound yielded an MIC of 3.12 µg/mL (≈ 6.37 µM). The selectivity ratio in data set [3] was > 15. Moreover, in data set [4], the inhibition at 3.125 µg/mL is 99%. The IC50 at 72 h in data set [5] is > 50 µg/mL.

In data set [1], `CNc1nc(-c2ccc(CCN3CCN(CCCCN4CCN(c5ccccc5)CC4)CC3)cc2)cs1` returned an MIC of 12.5 µg/mL (≈ 24.1 µM).

`CNc1nc(-c2ccc(CCN3CCN(CCCN4CCN(C(c5ccccc5)c5ccccc5)CC4)CC3)cc2)cs1`: the cytotoxicity at 72 h, 50 ug/mL in data set [2] was determined as 31.8%. This compound also displayed an MIC in data set [1] of 1.56 µg/mL (≈ 2.62 µM). For the same compound, the selectivity ratio in data set [3] was > 30. The IC50 at 72 h in data set [5] is > 50 µg/mL. In addition, the inhibition at 1.56 µg/mL in data set [6] stood at 99%.

`CNc1nc(-c2ccc(CCN3CCN(CCCN4CCN(c5ccccc5Cl)CC4)CC3)cc2)cs1` displayed an MIC in data set [1] of 12.5 µg/mL (≈ 23.2 µM).

As to `CNc1nc(-c2ccc(CCN3CCN(CCCN4CCN(c5ccc([N+](=O)[O-])cc5)CC4)CC3)cc2)cs1`, the MIC in data set [1] came to 12.5 µg/mL (≈ 22.7 µM).

Compound `Cc1nc(-c2ccc(CCN3CCN(CCCN4CCN(c5ccc([N+](=O)[O-])cc5)CC4)CC3)cc2)cs1` yielded an MIC in data set [1] of 50 µg/mL (≈ 93.5 µM).

For `CNc1nc(-c2ccc(CCN3CCN(CCCCN4CCN(c5ccccc5Cl)CC4)CC3)cc2)cs1`, the cytotoxicity at 72 h, 50 ug/mL in data set [2] was 40.4%. The compound also registered an MIC in data set [1] of 3.12 µg/mL (≈ 5.65 µM). The selectivity ratio in data set [3] is > 15. Also, the inhibition at 3.125 µg/mL in data set [4] is 99%. Also, the concentration for half-maximal inhibition (IC50) at 72 h in data set [5] was > 50 µg/mL.

Compound `CNc1nc(-c2ccc(CCN3CCN(CCCN4CCN(c5ccccn5)CC4)CC3)cc2)cs1` came in with an MIC in data set [1] of 12.5 µg/mL (≈ 24.7 µM).

Regarding `Nc1nc(-c2ccc(CCN3CCN(CCCN4CCN(C(c5ccccc5)c5ccccc5)CC4)CC3)cc2)cs1`, the cytotoxicity at 72 h, 50 ug/mL in data set [2] came out at 38.4%. In data set [1], this compound registered an MIC of 3.12 µg/mL (≈ 5.38 µM). Further, the selectivity ratio in data set [3] is > 15. For the same compound, the inhibition at 3.125 µg/mL in data set [4] stood at 99%. Moreover, the IC50 at 72 h in data set [5] was > 50 µg/mL.

Take `CNc1nc(-c2ccc(CCN3CCN(CCCCN4CCN(c5ccc([N+](=O)[O-])cc5)CC4)CC3)cc2)cs1`: the MIC in data set [1] stood at 50 µg/mL (≈ 88.7 µM).

In data set [1], `CNc1nc(-c2ccc(CCN3CCN(CCCCN4CCN(c5ccccn5)CC4)CC3)cc2)cs1` showed an MIC of 25 µg/mL (≈ 48.1 µM).

With `Nc1nc(-c2ccc(CCN3CCN(CCCN4CCN(c5ccc([N+](=O)[O-])cc5)CC4)CC3)cc2)cs1`, in data set [2], the cytotoxicity at 72 h, 50 ug/mL is 36.5%. For the same compound, 6.25 µg/mL (≈ 11.7 µM) was the least that counted as inhibitory in data set [1] (MIC). Also, in data set [3], the selectivity ratio was > 7. Moreover, in data set [7], the inhibition at 6.25 µg/mL came out at 99%. Further, in data set [5], the IC50 at 72 h was > 50 µg/mL.

Turning to `CNc1nc(-c2ccc(CCN3CCN(CCCN4CCN(c5ccccc5)CC4)CC3)cc2)cs1`, the lowest concentration to inhibit growth in data set [1] (MIC) was 50 µg/mL (≈ 99.1 µM).

Take `CNc1nc(-c2ccc(CCN3CCN(CCCCN4CCN(C(c5ccccc5)c5ccccc5)CC4)CC3)cc2)cs1`: the lowest concentration to inhibit growth in data set [1] (MIC) was 50 µg/mL (≈ 82.1 µM).

In data set [1], `Cc1nc(-c2ccc(CCN3CCN(CCCN4CCN(c5ccccc5)CC4)CC3)cc2)cs1` returned an MIC of 25 µg/mL (≈ 51 µM). This MIC is about 2-fold lower than that of the compound before.

In the case of `Nc1nc(-c2ccc(CCN3CCN(CCCCN4CCN(c5ccccc5Cl)CC4)CC3)cc2)cs1`, the lowest concentration to inhibit growth in data set [1] (MIC) was 50 µg/mL (≈ 92.7 µM).

Regarding `Cc1nc(-c2ccc(CCN3CCN(CCCN4CCN(C(c5ccccc5)c5ccccc5)CC4)CC3)cc2)cs1`, the cytotoxicity at 72 h, 50 ug/mL in data set [2] is 42.8%. The MIC in data set [1] came out at 6.25 µg/mL (≈ 10.8 µM). The selectivity ratio in data set [3] was > 7. Moreover, in data set [7], the inhibition at 6.25 µg/mL was 99%. For the same compound, in data set [5], the IC50 at 72 h is > 50 µg/mL.

As to `NNC(=O)c1ccncc1` [ISONIAZID], in data set [1], it took 0.05 µg/mL (≈ 0.365 µM) to inhibit growth (MIC).

The compound `Nc1nc(-c2ccc(CCN3CCN(CCCCN4CCN(c5ccc([N+](=O)[O-])cc5)CC4)CC3)cc2)cs1` yielded an MIC in data set [1] of 12.5 µg/mL (≈ 22.7 µM).

Consider `Nc1nc(-c2ccc(CCN3CCN(CCCCN4CCN(C(c5ccccc5)c5ccccc5)CC4)CC3)cc2)cs1`, for which the cytotoxicity at 72 h, 50 ug/mL in data set [2] was 46.4%. The compound also came in with an MIC in data set [1] of 3.12 µg/mL (≈ 5.25 µM). In addition, the selectivity ratio in data set [3] was > 15. In data set [4], the inhibition at 3.125 µg/mL stood at 99%. The IC50 at 72 h in data set [5] is > 50 µg/mL.

Take `Nc1nc(-c2ccc(CCN3CCN(CCCCCN4CCN(c5ccc([N+](=O)[O-])cc5)CC4)CC3)cc2)cs1`: the cytotoxicity at 72 h, 50 ug/mL in data set [2] worked out at 44.6%. Further, the lowest concentration to inhibit growth in data set [1] (MIC) was 6.25 µg/mL (≈ 11.1 µM). The selectivity ratio in data set [3] was > 7. Also, in data set [7], the inhibition at 6.25 µg/mL stood at 99%. The IC50 at 72 h in data set [5] was > 50 µg/mL.

In data set [1], `Nc1nc(-c2ccc(CCN3CCN(CCCCN4CCN(c5ccccc5)CC4)CC3)cc2)cs1` showed an MIC of 25 µg/mL (≈ 49.5 µM).

Turning to `Cc1nc(-c2ccc(CCN3CCN(CCCN4CCN(c5ccccn5)CC4)CC3)cc2)cs1`, in data set [1], 50 µg/mL (≈ 102 µM) was the least that counted as inhibitory (MIC).

The compound `Nc1nc(-c2ccc(CCN3CCN(CCCN4CCN(c5ccccc5Cl)CC4)CC3)cc2)cs1` had an MIC in data set [1] of 50 µg/mL (≈ 95.2 µM).

`Nc1nc(-c2ccc(CCN3CCN(CCCCN4CCN(c5ccccn5)CC4)CC3)cc2)cs1` gave an MIC in data set [1] of 12.5 µg/mL (≈ 24.7 µM).
